Experimental data reported in PMC2861555 (International journal of radiation biology, 2009).
Where two headings read alike, the source gives them in different places. Marks after values point to notes of the source that are not given here.

Experiments:
[1] = type: in vivo, rat; details: for Bile/Urine (%): bile share of U excretion / Bile/Urine (%): urine share of U excretion / % Administered Dose Excreted: 24 h; for Reduction (%) of renal uranium vs control / reduction of bone actinide content vs control: 24 h post-metal; for % Administered Dose Excreted: bile + urine; for Renal Conc.: kidneys removed 24 h post-metal; for Kidney U Conc. / Liver U Conc. / Lung U Conc. / Spleen U Conc. / Bone (femur) U Conc.: tissue 24 h post-metal; for Bone (femur) U Conc.: bone + bone marrow; for reduction of bone actinide content vs control: femur
[2] = Multiple dose chelator administration in non-bile duct-cannulated; type: in vivo, rat; details: for % Administered Dose Excreted / Total U Excretion: urine + feces
How it was run: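 Intact rats got uranyl acetate 1 mg U kg−1 s.c. (left flank), then test compound or DTPA 300 µmol kg−1 s.c. (right flank) immediately and at 24-h intervals (4 doses). Rats were caged singly with chow and water ad libitum. Urine and feces were collected every 24 h. Kidneys and other tissues were taken 24 h after the last dose. Uranium was measured by ICP-MS in triplicate; data are mean ± SEM.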

[3] = type: in vivo, rat; details: for administered uranium excreted (bile + urine): 24 h collection
How it was run: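 Bile duct-cannulated rats got uranium 1 mg U kg−1 s.c., then were housed singly in metabolic cages. A single s.c. 300 µmol kg−1 dose of test compound followed at 1, 2 or 4 h post-uranium. Bile and urine were collected for 24 h. Uranium was measured by ICP-MS, triplicate runs averaged. Data are mean ± SEM; one-tailed t-test assuming unequal variances, p<0.05.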

[4] = primates, dose 63.3 µmol kg^−1 day^−1; ref Bergeron et al., 2006b; cited from earlier work
rats = details: rodent model; ref Bergeron et al., 2006b; cited from earlier work
[5] = 24 h after last of 4 daily s.c. doses of 300 µmol kg^−1
[6] = Day 1, 300 µmol kg^−1 s.c. daily x 4
[7] = Day 2, 300 µmol kg^−1 s.c. daily x 4
[8] = Day 3, 300 µmol kg^−1 s.c. daily x 4
[9] = Day 4, 300 µmol kg^−1 s.c. daily x 4
[10] = single 300 µmol kg^−1 s.c. dose given 1 h post-uranium
[11] = single 300 µmol kg^−1 s.c. dose given 2 h post-uranium
[12] = single 300 µmol kg^−1 s.c. dose given 4 h post-uranium

## COCCOCCOCCOc1ccc(C2=N[C@@](C)(C(=O)O)CS2)c(O)c1 [compound 9, (S)-4,5-dihydro-2-[2-hydroxy-4-(3,6,9-trioxadecyloxy)phenyl]-4-methyl-4-thiazolecarboxylic acid]
[1]; single dose 150 µmol kg^−1 SC
  Bile/Urine (%): bile share of U excretion: 69%
  Bile/Urine (%): urine share of U excretion: 31%
  Reduction (%) of renal uranium vs control: 55%
  % Administered Dose Excreted: 48.2%
  Renal Conc.: 37 ± 16 ^b µg g^−1
  Kidney U Conc.: 37 ± 16 ^b µg g^−1
  Liver U Conc.: 1.6 ± 0.9 ^c µg g^−1
  Lung U Conc.: 0.16 ± 0.13 µg/g
  Spleen U Conc.: 0.20 ± 0.05 µg/g
  Bone (femur) U Conc.: 2.1 ± 0.5 ^b µg g^−1
[1]; single dose 150 µmol kg^−1 s.c.
  reduction of bone actinide content vs control: 42%
[1]; single dose 300 µmol kg^−1 PO
  Bile/Urine (%): urine share of U excretion: 29%
  Reduction (%) of renal uranium vs control: 57%
  % Administered Dose Excreted: 43.5%
  Renal Conc.: 36 ± 8 ^b µg g^−1
  Kidney U Conc.: 36 ± 8 ^b µg g^−1
  Liver U Conc.: 0.6 ± 0.2 ^c µg g^−1
  Lung U Conc.: 0.10 ± 0.02 ^b µg g^−1
  Spleen U Conc.: 0.13 ± 0.02 ^b µg g^−1
  Bone (femur) U Conc.: 2.7 ± 1.2 µg/g
[1]; single dose 300 µmol kg^−1 PO, listed as C00009
  Bile/Urine (%): bile share of U excretion: 71%
[1]; single dose 300 µmol kg^−1 SC
  Bile/Urine (%): bile share of U excretion: 84%
  Bile/Urine (%): urine share of U excretion: 16%
  Reduction (%) of renal uranium vs control: 66%
  % Administered Dose Excreted: ~52%
  Renal Conc.: 29 ± 6 ^b µg g^−1
  Kidney U Conc.: 29 ± 6 ^b µg g^−1
  Liver U Conc.: 0.9 ± 0.2 ^c µg g^−1
  Lung U Conc.: 0.13 ± 0.02 µg/g
  Spleen U Conc.: 0.18 ± 0.04 µg/g
  Bone (femur) U Conc.: 1.9 ± 0.5 ^b µg g^−1
[1]; single dose 300 µmol kg^−1 SC, listed as C00009
  % Administered Dose Excreted: 51.5%
[1]; single dose 300 µmol kg^−1 s.c.
  reduction of bone actinide content vs control: 48%
[2]; [5]
  Reduction (%) of renal uranium vs control: 62%
  Renal Conc.: 12 ± 2 ^c µg g^−1
[2]; [6]
  Fecal U Excretion: 478 ± 181 µg/kg
  % Administered Dose Excreted: 68.3%
  Total U Excretion: 683 ± 161 ^d µg kg^−1
[2]; Day 1, 300 µmol kg^−1 s.c. daily x 4, first dose immediately post-U
  Urine U Excretion: 205 ± 27 µg/kg
[2]; [7]
  Fecal U Excretion: 116 ± 46 µg/kg
  Urine U Excretion: 39 ± 5 µg/kg
  % Administered Dose Excreted: 15.5%
  Total U Excretion: 155 ± 48 ^d µg kg^−1
[2]; [8]
  Fecal U Excretion: 33 ± 4 µg/kg
  Urine U Excretion: 23 ± 4 µg/kg
  % Administered Dose Excreted: 5.6%
  Total U Excretion: 56 ± 7 µg/kg
[2]; [9]
  Fecal U Excretion: 25 ± 2 µg/kg
  Urine U Excretion: 11 ± 1 µg/kg
  % Administered Dose Excreted: 3.6%
  Total U Excretion: 36 ± 1 µg/kg
[2]; cumulative over 4 days, 300 µmol kg^−1 s.c. daily x 4
  administered dose of uranium excreted at the end of four days (urine + feces): 93%
[3]; [10]
  reduction in renal uranium content vs control: 74%
  administered uranium excreted (bile + urine): 34.6%
[3]; [11]
  reduction in renal uranium content vs control: 68%
  administered uranium excreted (bile + urine): 28.5%
[3]; [12]
  reduction in renal uranium content vs control: 35%
  administered uranium excreted (bile + urine): 28.6%
[4]
  iron excretion: 450 µg Fe kg^−1
rats
  nephrotoxicity: virtually eliminated nephrotoxicity
